# Laboratory results: ChEMBL document CHEMBL1123425, “Potential antitumor agents. 46. Structure-activity relationships for acridine monosubstituted derivatives of the antitumor agent N-[2-(dimethylamino)ethyl]-9-aminoacridine-4-carboxamide” (1986)
# How the values were obtained:
# HCT-8 = test: In vitro cytotoxicity against HCT-8 human colon carcinoma cells.; type: functional; conditions: read-out: ID50 (the source's name)
# How it was run: (§1)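 Cultured L1210 murine leukemia or HCT-8 human colon carcinoma cells were incubated with drug for 70 h. ID50 is the drug concentration (nM) that reduced cell number to 50% of untreated controls.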
# L1210 [1] = test: In vitro cytotoxicity against L1210 leukemia cells.; type: functional; conditions: Mus musculus, read-out: ID50 (the source's name); how it was run: as §1
# P388 [2] = test: Evaluated in vivo against P388 leukemia cells ( percent increase in life span of treated animals over that of control groups of tumor bearing untreated animals.); k = no activity at all dose levels up to acutely toxic ones; type: functional, organism-based; conditions: Mus musculus
# How it was run: (§2)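 Mice received 10⁶ P388 leukemia cells i.p. Drug was dissolved in 0.1 mL of 30% v/v ethanol/water and given i.p. on days 1, 5 and 9 after inoculation. The optimal dose is expressed in mg/kg per day.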
# Mus musculus = test: In vivo optimal i.p. dose administered on days 1, 5, and 9 after i.p. inoculation of (10E6) P388 leukemia cells.; type: functional; how it was run: as §2
# P388 [3] = test: Evaluated in vivo against P388 leukemia cells ( percent increase in life span of treated animals over that of control groups of tumor bearing untreated animals.); type: functional, Mus musculus
# L1210 [4] = test: In vitro cytotoxicity against L1210 leukemia cells; type: functional; conditions: Mus musculus, read-out: ID50 (the source's name); how it was run: as §1
Structure (SMILES),IC50 (HCT-8),IC50 (L1210 [1]),ILS (P388 [2]),OD (Mus musculus),ILS (P388 [3]),IC50 (L1210 [4])
CN(C)CCNC(=O)c1cccc2c(N)c3cc(Cl)ccc3nc12,0.485 µM,0.722 µM,No activity,13.3 mg/kg/day,,
CN(C)CCNC(=O)c1cccc2c(N)c3c(Cl)cccc3nc12,0.36 µM,0.25 µM,No activity,20 mg/kg/day,,
COc1ccc2c(N)c3cccc(C(=O)NCCN(C)C)c3nc2c1,,,No activity,8.9 mg/kg/day,,
Cc1cccc2c(N)c3cccc(C(=O)NCCN(C)C)c3nc12,0.011 µM,0.00047 µM,,2.6 mg/kg/day,107%,
Cc1ccc2c(N)c3cccc(C(=O)NCCN(C)C)c3nc2c1,0.12 µM,,,2.6 mg/kg/day,20%,
CN(C)CCNC(=O)c1cc(Cl)cc2c(N)c3ccccc3nc12,0.325 µM,0.3 µM,No activity,20 mg/kg/day,,
CN(C)CCNC(=O)c1cccc2c(N)c3ccccc3nc12,0.066 µM,,,4.5 mg/kg/day,,0.015 µM
Cc1ccc2nc3c(C(=O)NCCN(C)C)cccc3c(N)c2c1,0.485 µM,,No activity,13.3 mg/kg/day,,
COc1ccc(C(=O)NCCN(C)C)c2nc3ccccc3c(N)c12,0.019 µM,0.00055 µM,,8.9 mg/kg/day,27%,
CN(C)CCNC(=O)c1ccc(Cl)c2c(N)c3ccccc3nc12,0.36 µM,0.0048 µM,,8.9 mg/kg/day,29%,
Cc1cc(C(=O)NCCN(C)C)c2nc3ccccc3c(N)c2c1,0.425 µM,0.59 µM,No activity,30 mg/kg/day,,
CN(C)CCNC(=O)c1cccc2c(N)c3ccc(Cl)cc3nc12,0.245 µM,0.105 µM,No activity,8.9 mg/kg/day,,
COc1ccc2nc3c(C(=O)NCCN(C)C)cccc3c(N)c2c1,0.6 µM,0.67 µM,No activity,13.3 mg/kg/day,,
COc1cccc2c(N)c3cccc(C(=O)NCCN(C)C)c3nc12,0.089 µM,0.0043 µM,,3.9 mg/kg/day,81%,
COc1cccc2nc3c(C(=O)NCCN(C)C)cccc3c(N)c12,0.486 µM,0.22 µM,No activity,45 mg/kg/day,,
CN(C)CCNC(=O)c1cccc2c(N)c3cccc(Cl)c3nc12,0.033 µM,0.0029 µM,,2.6 mg/kg/day,81%,
Cc1cccc2nc3c(C(=O)NCCN(C)C)cccc3c(N)c12,0.25 µM,0.34 µM,No activity,8.9 mg/kg/day,,
COc1ccc2c(N)c3ccccc3nc2c1C(=O)NCCN(C)C,0.78 µM,0.3 µM,No activity,20 mg/kg/day,,
COc1cc(C(=O)NCCN(C)C)c2nc3ccccc3c(N)c2c1,0.032 µM,0.0029 µM,,5.9 mg/kg/day,72%,
